# Assay outcomes (PubChem BioAssay)
# Shown are actives, neighbours in structure and some others; about 4.4% of the full set was active somewhere.
# MsrA act: bovine MsrA enzyme activators, primary screen, biochemical, absorbance, HTS | Methionine sulfoxide reductase A (Bos taurus) | purified bovine MsrA, absorbance read-out | activation, % at 10.6 µM | 360,000 tested, 0.3% active | AID 602163, 2012; in the data active = activation above about 7.5%;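 note: 0% = vehicle and 100% = reference activator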
# MsrA inhibitor: bovine MsrA enzyme inhibitors, primary screen, biochemical, absorbance, HTS. Methionine sulfoxide reductase A (Bos taurus). 360,000 tested, 0.75% active. AID 651718, 2012. inhibition, % at 15.5 µM. purified bovine MsrA, absorbance read-out; in the data active = inhibition above about 4.5%;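 note: 0% = vehicle wells with enzyme and 100% = reference inhibitor wells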
# TbMetRS inhib: T. brucei MetRS inhibitors, primary screen, biochemical, luminescence | methionyl-tRNA synthetase (Trypanosoma brucei brucei) | purified T. brucei MetRS, ATP depletion, Kinase-Glo luminescence | inhibition, % at 11.9 µM | 360,000 tested, 0.4% active | AID 624268, 2012;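 active = inhibition above a per-plate cutoff of the control wells' mean inhibition plus 3 SD, cut at about 5.5% in these data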;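 note: 0% = DMSO wells median and 100% = median of wells with control inhibitor compound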
#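 Assay system: T. brucei methionyl-tRNA synthetase, purified | Medium: HEPES buffer with MgCl2, KCl, DTT, spermine, BSA, pyrophosphatase | Compound: 11.9 µM single point | Incubation: 15 min enzyme-compound preincubation, 2 h reaction, 10 min detection, 25 °C | Measured by: Kinase-Glo luciferase luminescence reporting remaining unconsumed ATP | Measure: % inhibition normalized to control-well medians | Replication: Singlicate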
# AI-2 QS mod: Vibrio harveyi AI-2 quorum sensing modulators, primary screen, JMH597 strain, luminescence/OD600 ratio | Vibrio harveyi JMH597 AI-2 luminescence/OD600 ratio, 9 h; active compounds read low; strain lacks LuxN and CqsS sensors; 0 = neutral-control median | activity change, % at 7.5 µM | 300,000 tested, 0.4% active | AID 2094, 2009; in the data active = activity change below about -75%, passing the limit was not always enough;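 note: luminescence divided by OD600 gain over 9 h not by final OD600 alone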
# AHR act: AHR activators, primary screen, cell-based, luminescence, luciferase reporter, human | AHR-responsive luciferase reporter cells | activation, % at 5 µM | 320,000 tested, 2.5% active | AID 2796, 2010; in the data active = activation above about 47%;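 note: 0% = vehicle wells and 100% = reference agonist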
# m5-HT2A agonist: mouse Htr2a agonists via beta-arrestin recruitment, primary screen, cell-based, luminescence. CHO-K1 mHTR2A beta-arrestin complementation; percent of 30 µM serotonin response. activation, % at 7.6 µM. 360,000 tested, 0.66% active. AID 624169, 2012;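 active = activation above a run cutoff, the mean activation of all tested compounds plus 3 SD, cut at about 14% in these data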;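 note: 0% = plate median of compound wells and 100% = 30 µM serotonin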
# Target sequence (P35363 whole entry, looked up): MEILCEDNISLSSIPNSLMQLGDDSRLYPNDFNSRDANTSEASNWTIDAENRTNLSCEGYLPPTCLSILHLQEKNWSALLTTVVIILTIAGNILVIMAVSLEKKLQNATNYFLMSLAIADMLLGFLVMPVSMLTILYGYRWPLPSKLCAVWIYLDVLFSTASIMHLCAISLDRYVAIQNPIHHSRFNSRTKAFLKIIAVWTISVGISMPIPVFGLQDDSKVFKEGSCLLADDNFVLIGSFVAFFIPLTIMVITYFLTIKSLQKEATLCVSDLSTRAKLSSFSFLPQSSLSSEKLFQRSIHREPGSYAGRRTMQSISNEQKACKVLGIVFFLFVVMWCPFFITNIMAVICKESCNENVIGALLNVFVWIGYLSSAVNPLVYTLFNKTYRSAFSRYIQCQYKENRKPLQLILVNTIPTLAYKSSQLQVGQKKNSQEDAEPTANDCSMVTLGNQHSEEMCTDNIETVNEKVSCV
# * = called active by the depositor; . = no result given.
SMILES,MsrA act,MsrA inhibitor,TbMetRS inhib,AI-2 QS mod,AHR act,m5-HT2A agonist
CN(C)C(=O)CCc1ccc2c3c([nH]c2c1)[C@]1(C)[C@@H](C(=O)N2CCCCC2)C[C@H](CC(=O)NCC24CC5CC(CC(C5)C2)C4)C(=O)N1CC3,-1,1,0,.,.,-1
Cc1cc2c(C)nc(Cc3ccccc3)nc2o1,-2,-1,-1,4,54*,4
Cn1c(SCC(=O)N2CCCCCC2)nc2c(c1=O)SCC2,-4,1,-1,0,1,0
COC(=O)N/N=C/c1cc(Cl)cc(Cl)c1OCc1ccccc1,-8,0,-1,9,62*,0
COc1ccc(OC)c(/C=C2\SC(N3CCCCC3)=NC2=O)c1,-3,1,0,22,74*,1
CCC(C(=O)OCC(=O)NC1CCS(=O)(=O)C1)c1ccccc1 (centres undefined),-1,1,0,4,-2,5
COc1ccc(OC)c(/C=N/NC(=O)CCc2n[nH]c(=O)[nH]c2=O)c1,-9,2,-1,0,60*,14
C=CCn1c(=N)n(CC(O)COc2ccccc2OC)c2ccccc21 (centres undefined),-2,1,0,26,62*,-4
O=C(NCCc1csc(-c2cccnc2)n1)c1cccc2ccccc12,-4,0,0,16,57*,-3
Cc1cccc2sc(NC(=O)c3ccc(Cl)s3)nc12,-4,0,0,12,48*,-1
CCCCNC(=S)NNC(=O)c1cc(-c2cccnc2)nc2ccccc12,-1,2,0,15,54*,-10
CCc1cc2ccc(OC)cc2nc1SCC(=O)NNC(=O)c1ccco1,-4,0,-1,-12,53*,1
CCCCCOC(=O)c1[nH]c2c(c1C)C(=O)CC(c1ccco1)C2 (centres undefined),-1,.,0,24,140*,5
COC(=O)c1cc2c(c3c4cc(OC)ccc4n(S(=O)(=O)c4ccccc4)c13)C(=O)N(C)C2,.,0,.,.,.,.
CCCn1c(C)cs/c1=N\C(=S)Nc1ccccc1,-14,1,-1,20,48*,6
O=C(NCc1ccc(F)cc1)c1nc(-c2cccs2)no1,-3,0,0,-76*,1,-5
C=CCNC(=O)Cn1nc(-c2ccccc2)ccc1=O,0,0,-1,15,1,-1
O=C(Nc1ccc2nc3n(c(=O)c2c1)CCCC3)c1cncc(Br)c1,-6,1,0,74,3,-6
O=[N+]([O-])c1ccc(/C=N/n2cnc3ccccc32)s1,18*,2,0,-14,27,0
NCCCn1c(C(=O)c2cc(Cl)c(N)c(Cl)c2)c2ccc([N+](=O)[O-])cc2[n+]1[O-],-8,2,0,13,115*,-7
c1ccc2[nH]c(CSc3nccs3)nc2c1,-12,-2,1,29,10,2
Cc1ccc(S(=O)(=O)NCc2ccc3c(c2)OCO3)cc1,.,0,.,.,.,.
Fc1cccc(/C=N/Nc2ccccn2)c1,-11,3,-1,33,11,0
CCN(CC)c1ccc(/C=N/NC(=O)c2ccc(Br)o2)cc1,-6,4,0,29,88*,-2
COc1ccc(C(=O)NC(=S)NCc2cccnc2)cc1[N+](=O)[O-],-6,0,0,21,76*,6
SMILES,MsrA act,MsrA inhibitor,TbMetRS inhib,AI-2 QS mod,AHR act,m5-HT2A agonist
O/C(=C\c1nc2ccccc2nc1/C=C(\O)c1ccccc1)c1ccccc1,-3,.,0,12,70*,-2
CCC(=O)Nc1nc2ccc(NC(C)=O)cc2s1,-2,1,0,19,76*,-2
Cc1ccccc1C(=O)NC1CCCCN(C)C1=O (centres undefined),.,0,.,.,.,.
CCOC(=O)C(C)c1c(C)[nH]c(=S)[nH]c1=O (centres undefined),-2,1,-1,11,1,-2
COc1ccc(-c2cc(C(F)(F)F)c3c(n2)sc2c(O)cc(=O)[nH]c23)c(OC)c1,-3,2,-1,39,70*,3
CCOC(=O)Cc1csc(N/N=C\c2ccccc2OC)n1,-6,2,0,18,51*,-5
C[C@@H]1CN([C@@H](C)CO)C(=O)CCCn2cc(nn2)CO[C@H]1CN(C)C(=O)C1CCCCC1,.,-1,.,.,.,.
C#CCNC[C@@H]1CSCCS(=O)(=O)N1,.,3,.,.,.,.
O=C(c1cc2cc(F)ccc2[nH]1)N1CCCC(Nc2ccc(F)cc2)C1 (centres undefined),-4,0,-1,17,63*,-3
CCOC(=O)N1CCC(NC(=O)c2cc3c(-c4ccc(Cl)cc4)nn(C)c3s2)CC1,-2,-1,0,.,33,9
O=C(NCc1ccccc1)c1csc(-c2cccnc2)n1,-9,0,-1,.,67*,2
COc1cc(CNc2ccc(CNc3ncn[nH]3)cc2)ccc1OCC(=O)NC(C)(C)C,-5,1,0,-1,56*,-6
CCn1nc(C(=O)NNS(=O)(=O)c2ccc(C)cc2)c2ccccc2c1=O,-2,0,0,.,2,4
N#CC1=C(N)Oc2cc(N)ccc2C1c1ccsc1 (centres undefined),-3,-1,0,27,84*,1
CC(C)c1ccc(NNC(=O)C2CCC2)cc1,-2,0,0,-11,49*,7
COc1ccc(CC(=O)N(C)Cc2ccc(OC(F)F)cc2)cc1S(=O)(=O)N1CCOCC1,-6,1,0,.,.,8
COc1ccc2[nH]cc(CCNC(=O)c3ccc4ccccc4n3)c2c1,-2,1,-1,-55,71*,1
COC(=O)C(=CC(=CN(C)C)C=C(C(=O)OC)C(=O)OC)C(=O)OC,-5,4.5*,-1,12,-2,-3
C[C@H](O)[C@@H]1C(=O)N2CCc3c([nH]c4ccccc34)[C@@H]2C[C@@H]1N(C)C(=O)Nc1ccc(Br)cc1,.,1,.,.,.,.
CCOc1ccc(S(=O)(=O)N2CCN(S(=O)(=O)c3ccc(C(C)=O)cc3)CC2)cc1,-3,1,-1,33,1,-6
CN(C)C(CNS(=O)(=O)c1cc([N+](=O)[O-])ccc1Cl)c1ccco1 (centres undefined),-1,0,0,.,6,3
O=C(N/C(=C/C=C/c1ccccc1)C(=O)N1CCOCC1)c1ccccc1Cl,-16,4,-1,15,67*,3
O=C(Nc1ccc(S(=O)(=O)N2CCOCC2)cc1)c1ccco1,-4,1,0,22,2,1
CCOc1ccc(NC(=O)CC2C(=O)N(C)C(=S)N2CCCc2ccccc2)cc1 (centres undefined),-3,-1,0,31,3,1
